Results from different studies.
Lines come from different studies, so protocols differ.
Target: TGF-beta receptor type-2 (TGFBR2, Homo sapiens, UniProt P37173)

Compound | read-out | method | concentration | remaining binding [%]
COc1ccc2c(O[C@@H]3C[C@H]4C(=O)N[C@]5(C(=O)O)CC5/C=C\CCCCC[C@H](NC(=O)OC5CCCC5)C(=O)N4C3)cc(-c3csc(NC(=O)C(C)C)n3)nc2c1C (stereo partly drawn) | cell-free assay | competition with immobilised ligand | 1 µM | 93
CN(C)c1ncc(F)c(-c2cnn3ncccc23)n1 | binding | – | 1 µM | 100
O=C(NS(=O)(=O)c1ccc(NCC2CCOCC2)c([N+](=O)[O-])c1)c1ccc(N2CCN(Cc3ccc(C(F)(F)F)cc3-c3ccc(Cl)cc3)CC2)cc1Oc1cnc2[nH]ccc2c1 | cell-free assay | competition with immobilised ligand | 1 µM | 76
O=C(NCCCN1CCOCC1)c1ccc(Nc2ncc(Cl)c(-c3ccc(Cl)s3)n2)cc1 | binding | competition with immobilised ligand | 1 µM | 100
Nc1ncc2c(n1)-c1c([nH]c3ccc(C#CC4CC4)cc13)CCCC2 | binding | competition with immobilised ligand | 1 µM | 100
CCN1CCN(Cc2ccc(C(=O)Nc3ccc(C)c(Oc4ccc5c(c4)CC(=O)N5)c3)cc2C(F)(F)F)CC1 | binding | competition with immobilised ligand | 1 µM | 100
N[C@H]1CCN(c2nccc(-c3cnn4ncccc34)n2)C1 | binding | – | 1 µM | 86
C=CC(=O)N1CCC(C(=O)NCC(=O)N2CCN(c3nc(-c4cnc(N)nc4C(F)F)nc(N4CCOCC4)n3)CC2)CC1 | binding | competition with immobilised ligand | 1 µM | 88
O=C(NCCCN1CCOCC1)c1ccc(Nc2nccc(-c3cc4ccccc4s3)n2)cc1 | binding | competition with immobilised ligand | 1 µM | 64
O=C1CCc2cc(Nc3cc(OC4CCOCC4)c([N+](=O)[O-])cc3Cl)ccc2N1 | cell-free assay | competition with immobilised ligand | 1 µM | 98
c1cnn2ncc(-c3ccnc(N4CCC45COC5)n3)c2c1 | binding | – | 1 µM | 36
C[C@@H](c1ccc(-n2cnc3c(N)ncnc32)cc1)N1CCc2nn(C)c(Cc3ccccc3)c2C1=O | binding | competition with immobilised ligand | 0.1 µM | 84
C[C@@H]1CCN(c2nccc(-c3cnn4ncccc34)n2)C1 | binding | – | 1 µM | 100
COc1cc(-c2cn(C3CCc4c(F)cccc4N(CC(F)(F)F)C3=O)nn2)ccc1-n1cnc(C)c1 (stereo not drawn) | cell-free assay | competition with immobilised ligand | 1 µM | 100
O=C(Nc1c[nH]nc1C(=O)NC1CCNCC1)c1cc(F)cc(F)c1 | binding | competition with immobilised ligand | 1 µM | 90
CC1CCCN1c1nccc(-c2cnn3ncccc23)n1 (stereo not drawn) | binding | – | 1 µM | 100
CNCc1ccccc1-c1csc([C@H](C)Nc2nc(C)nc3cc(OC)c(OC)cc23)c1 | cell-free assay | competition with immobilised ligand | 1 µM | 97
COc1cnc(Nc2cccc(S(N)(=O)=O)c2)nc1N1CCN(c2ccccc2)C(=O)C1 | binding | competition with immobilised ligand | 1 µM | 100
CC1=C(C#N)[C@@H](c2ccc3[nH]nc(C)c3c2)C(C#N)=C(c2ccc(Cl)cc2)N1 | cell-free assay | competition with immobilised ligand | 1 µM | 74.6
O=C(c1ccc(Nc2ncc(Cl)c(-c3cc4ccccc4s3)n2)cc1)N1CCC(N2CCCC2)CC1 | binding | competition with immobilised ligand | 1 µM | 84
CN(C)c1nccc(-c2cnn3ncccc23)n1 | binding | – | 1 µM | 73
